MC4R barr agon – activates human MC4R beta-arrestin recruitment; AID 540308; activation, % at 8.9 µM; hit rate 0.98% among 360,000; P32245; U2OS MC4R beta-arrestin complementation, luminescence; percent of melanotan II response, DMSO zero;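 active = activation above a per-plate cutoff, the mean activation of sample wells on that plate plus 3 SD, cut at about 8% in these data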
Target sequence (P32245 whole entry, looked up): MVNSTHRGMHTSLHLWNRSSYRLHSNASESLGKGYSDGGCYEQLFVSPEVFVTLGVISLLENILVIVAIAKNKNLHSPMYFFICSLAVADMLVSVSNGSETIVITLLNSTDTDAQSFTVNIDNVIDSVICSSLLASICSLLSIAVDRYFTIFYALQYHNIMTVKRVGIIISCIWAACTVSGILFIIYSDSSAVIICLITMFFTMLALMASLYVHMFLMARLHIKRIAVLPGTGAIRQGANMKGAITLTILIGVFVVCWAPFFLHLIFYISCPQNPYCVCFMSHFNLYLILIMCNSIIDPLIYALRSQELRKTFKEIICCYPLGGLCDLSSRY
TAG inh – inhibitors of triacylglycerol accumulation. H9c2 cells, Nile Red lipid (TAG) fluorescence; cells loaded with 200 µM oleic acid. inhibition, % at 12.5 µM. hit rate 0.66% among 230,000. AID 651582;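 active = pattern-corrected inhibition of lipid staining of at least 50% with the nuclear-stain viability signal not falling by more than 50%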
MC4R antagonist – human MC4R antagonism in cAMP assay. hit rate 0.48% among 360,000. inhibition, % at 6.5 µM. MC4R-expressing cells, MTII-stimulated cAMP, LANCE TR-FRET;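 active = inhibition above its plate's cutoff, the mean of tested wells on that plate plus 3 SD, cut at about 29% in these data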
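System: U2OS-MC4R stable cell line; Technique: Eu-cAMP/anti-cAMP TR-FRET, emission 671 nm; Repeats: single well per compound; Also added: Melanotan II; Dosing: one concentration, 6.5 µM nominal; Schedule: 30-min compound, 1-h challenge, 1-h detection, room temperature.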
Efflux pump mplx – blocks antifungal efflux pumps in multiplex yeast assay; inhibition, % at 10 µM; S. cerevisiae Candida pump triplex, Nile Red efflux; hit rate 0.44% among 330,000;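 active = plate passing quality check with inhibition over a set limit, or well fluorescence over plate mean plus 4 SD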;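 also: Nile Red retained in pooled yeast measured as flow cytometry median fluorescence; higher means more Nile Red kept so more efflux inhibition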
Calb FLC – affects C. albicans growth with fluconazole | AID 1979 | hit rate 0.57% among 300,000 | growth inhibition, % (no concentration beside the values) | C. albicans CaCi-2 + fluconazole, Alamar Blue growth, 48 h;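 active = growth inhibition above about 58% in most replicates, limit read from the data, passing the limit was not always enough; inconclusive = exactly half the replicates above a set limit; inactive = most replicates below a set limit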;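 also: all wells also contain fluconazole at 8 µg/ml as a sub-toxic cotreatment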
GalR3 antagonist – blocks the human galanin receptor 3 | HEK293 GalR3-CNG cAMP membrane potential fluorescence; galR3 body fused to GalR1 C-terminus | inhibition, % at 3 µM | hit rate 0.44% among 360,000 | AID 651719;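 active = inhibition above the screen-wide average plus 3 SD, cut at about 13% in these data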;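 also: forskolin and galanin both at EC90 stimulate the cells; cAMP rise reported by CNG channel membrane potential dye signal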
Target sequence (O60755 1-299 limits assumed): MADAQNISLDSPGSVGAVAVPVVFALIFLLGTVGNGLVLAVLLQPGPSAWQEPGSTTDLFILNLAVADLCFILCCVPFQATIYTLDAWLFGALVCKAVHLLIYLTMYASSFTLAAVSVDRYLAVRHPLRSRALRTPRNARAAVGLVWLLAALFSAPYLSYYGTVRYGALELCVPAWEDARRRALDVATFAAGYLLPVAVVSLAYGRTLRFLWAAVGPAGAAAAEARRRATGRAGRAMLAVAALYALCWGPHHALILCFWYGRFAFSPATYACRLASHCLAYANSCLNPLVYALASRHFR
Cmpd fluor yeast – flagged as fluorescent in efflux inhibitor counter-screen. shares compounds with Efflux pump mplx. S. cerevisiae AD/pABC3, compound fluorescence, flow cytometry. fluorescence ratio to DMSO, % at 10 µM. hit rate 4% among 1,700. AID 588517;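 active = fluorescence ratio to DMSO above its plate's cutoff, the plate mean ratio plus 5 SD, cut at about 210% in these data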;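 also: unstained yeast with no Nile Red so the signal is compound autofluorescence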
CaMdr1 efflux inh – inhibitors of Candida albicans Mdr1 efflux pump; hit rate 1% among 1,700; AID 588518; S. cerevisiae AD/CaMDR1, Nile Red efflux, flow cytometry; shares compounds with Efflux pump mplx; inhibition, % at 10 µM; in the data active = inhibition above about 26%;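 also: higher means more Nile Red retained so more efflux inhibition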
CaCdr2 efflux inh – blocks the Candida albicans Cdr2 efflux pump in yeast; shares compounds with Efflux pump mplx; hit rate 4% among 1,700; S. cerevisiae AD/CaCDR2, Nile Red retention, flow cytometry; Nile Red retention ratio vs DMSO, % at 10 µM; in the data active = Nile Red retention ratio vs DMSO above about 190%;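 also: higher ratio means more blocking of Cdr2 efflux of the dye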
CaCdr1 efflux inh – blocks the Candida albicans Cdr1 efflux pump in yeast. shares compounds with Efflux pump mplx. S. cerevisiae AD/CaCDR1, Nile Red efflux, flow cytometry. inhibition, % at 10 µM. hit rate 1% among 1,700. AID 588522;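 active = inhibition above the screen-wide mean plus twice its standard deviation, cut at about 32% in these data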
Numbers stand for hits; . = inactive; ? = inconclusive; / = not tested or not shown; + = active, no number. Sampled rows, rich in hits. Any-hit rate of the full collection: about 2.9%.

SMILES | MC4R barr agon | TAG inh | MC4R antagonist | Efflux pump mplx | Calb FLC | GalR3 antagonist | Cmpd fluor yeast | CaMdr1 efflux inh | CaCdr2 efflux inh | CaCdr1 efflux inh
O=C(Cn1cncn1)N/N=C/c1ccc(Cl)cc1 | . | / | . | 9.7 | . | . | . | . | . | .
CN(C)c1ccc(/C=C2\SC(=S)N(Nc3ncc(C(F)(F)F)cc3Cl)C2=O)cc1 | . | . | . | 1.2 | . | . | + | . | 237 | .
Cc1cc(C)cc(Cn2cc(CN3CC(N4CCN(C)CC4)CS3(=O)=O)nn2)c1 (configuration not stated) | / | / | / | / | / | . | / | / | / | /
Nc1[nH]c(C(=O)c2ccccc2)c(-c2cccc(C(F)(F)F)c2)c1C(=O)c1c[nH]c2ccccc12 | / | / | / | / | / | . | / | / | / | /
O=C(c1cc(COc2cccc(C(F)(F)F)c2)on1)N1CCC(c2ccncc2)CC1 | . | . | . | 0.5 | ? | . | . | . | 206 | .
OCc1nc2ccccc2n1CCCc1ccccc1 | . | . | . | / | / | . | / | / | / | /
O=C(O)CNS(=O)(=O)c1ccc(Br)s1 | . | . | . | . | . | . | / | / | / | /
O=C(c1ccccc1)c1nn(-c2ccccc2)c(=O)cc1C(F)(F)F | . | . | . | . | . | . | / | / | / | /
Cc1cc(N2CCN(CC(C)(C)O)C[C@@H]2C)ccc1N1CCN(Cc2ccccc2)[C@@H](C)C1 | / | / | / | / | / | . | / | / | / | /
COc1cc(OC)cc(-c2sc3ccc(OC)cc3c2-c2ccc(OCCN3CCCCC3)cc2)c1 | . | . | . | + | / | / | . | 70 | / | 103
O=C(/C=C/c1cccs1)N1CCC2(CC1)Oc1ccc(F)cc1C(=O)C21CC(c2ccccc2)=NO1 (configuration not stated) | . | / | . | 0.6 | . | . | . | . | . | .
O=C(c1cc(-c2ccccc2Cl)nc2ccc(Br)cc12)N1CCN(c2ccccn2)CC1 | . | . | . | 5.3 | . | . | . | . | . | .
O=C(NCCC1=CCCCC1)C1CCC(CNc2nc(=S)[nH]c3ccccc23)CC1 (configuration not stated) | . | . | . | 1.1 | . | . | . | . | . | .
CSc1nc2nccc(-c3ccc(Oc4ccccc4)cc3)n2n1 | . | / | . | . | / | . | / | / | / | /
COC(=O)c1c(NC(=O)COc2ccc(Cl)cc2)sc2c1CC(C)(C)NC2(C)C | . | . | . | . | . | . | / | / | / | /
CC(Nc1nc(-c2ccccc2)nc2ccccc12)c1ccccc1 (configuration not stated) | . | . | . | 1.9 | . | . | . | . | . | .
COc1cccc(CNC(=O)[C@@H]2CCCN2C(=O)[C@@H]2CCCN2C(=O)OC(C)(C)C)c1 | / | / | / | / | / | . | / | / | / | /
c1ccc(-c2ccc3c(c2)c2c4n3CCN=C4CCC2)cc1 | . | / | . | 0.3 | 99 | . | . | . | . | .
CC(C)n1cc(/C=N/NC(=O)COc2cccc3cccnc23)c2ccccc21 | . | / | . | 3.1 | . | . | . | . | . | .
Cc1ccc([C@@H]2[C@@H]3C(=O)N(C)C(=O)[C@@H]3[C@@H]3C(=O)Nc4ccccc4C(=O)N23)cc1 | . | / | . | 0.6 | . | . | . | . | . | .
C/C(=N\NC(=O)CSCc1ccccc1Br)c1cccc([N+](=O)[O-])c1 | . | / | . | 6.5 | . | . | . | . | . | .
COc1cccc(NC(=O)CN(C)C(=O)c2cccc(S(=O)(=O)Nc3ccccc3OC)c2)c1 | . | . | . | . | / | . | / | / | / | /
CC(C)S(=O)(=O)N[C@@H]1c2cc3c(cc2[C@H](c2ccccc2)[C@H]1C)OCO3 | / | / | / | / | / | . | / | / | / | /
CCc1ccc(NC(=O)C(NS(=O)(=O)c2ccc3c(c2)CCN3C(C)=O)C(C)C)cc1 (configuration not stated) | . | / | . | 1.6 | . | . | . | . | . | .
CC1CCC(CC(=O)O)(C(=O)O)CC1 (configuration not stated) | . | . | . | / | / | . | / | / | / | /
SMILES | MC4R barr agon | TAG inh | MC4R antagonist | Efflux pump mplx | Calb FLC | GalR3 antagonist | Cmpd fluor yeast | CaMdr1 efflux inh | CaCdr2 efflux inh | CaCdr1 efflux inh
COc1cc(C(=O)NCc2cccc(Cl)c2)ccc1OCC(=O)N1CCOCC1 | . | . | . | . | . | . | / | / | / | /
O=C(COc1ccccc1Cl)c1ccc[nH]1 | . | . | . | 0.7 | . | . | . | . | . | .
C[C@@H]1Cn2cnc(C(=O)N3CCN(C(=O)OC(C)(C)C)CC3)c2C(=O)N1 | / | / | / | / | / | . | / | / | / | /
COc1ccc2c(c1)c(/C=C/c1cc[n+](C)cc1)cn2C | . | / | . | 16 | 81 | . | + | . | . | .
CN(C)Cc1c(C(=O)N/N=C/c2ccc(OCc3ccc(F)cc3)cc2)nnn1-c1nonc1N | . | / | . | . | . | . | / | / | / | /
O=C(Nc1nnc(-c2ccccn2)o1)c1cccc(Cl)c1 | . | . | . | . | . | . | / | / | / | /
COC(=O)Cn1c(CN2CCN(c3ccccc3F)CC2)nc2c1c(=O)n(C)c(=O)n2C | . | . | . | / | / | / | / | / | / | /
CCc1nnc(NS(=O)(=O)c2ccc(NC(=O)c3cccc([N+](=O)[O-])c3)cc2)s1 | . | / | . | . | . | . | / | / | / | /
CN(C)c1ccc(/C=C/c2cc[n+](C)cc2)cc1 | . | / | . | 130 | . | . | + | + | 488 | +
CC(C)C(=O)N1CCCC1(C)C(=O)NCc1ccc(Cl)cc1 (configuration not stated) | . | . | . | / | / | . | / | / | / | /
COc1ccc(OCCSc2nnc(CCNC(=O)c3ccc(OC)cc3)n2C)cc1 | . | / | . | 24 | . | . | . | . | . | .
Cc1cc(F)ccc1S(=O)(=O)Nc1ccc(O)c(Sc2ncn[nH]2)c1 | . | / | . | . | . | . | . | . | . | .
COc1cc(SC#N)ccc1N=Cc1c(C)[nH]n(-c2ccc(Cl)cc2)c1=O | . | . | . | . | . | . | / | / | / | /
Cc1onc(-c2ccccc2)c1C(=O)NC(=S)NNC(=O)c1ccccc1O | . | / | . | . | . | . | / | / | / | /
COc1ccc(OC)c(Nc2nc3nonc3nc2N2CCCCC2)c1 | . | / | . | 6.7 | . | . | . | . | . | .
Nc1nnc(SCc2ccc(Cl)cc2)s1 | . | . | . | . | . | . | / | / | / | /
CCOc1cccc(N(C(=O)CCC(=O)Nc2cc(C)on2)C(C(=O)NC(C)(C)C)c2ccc(OC)cc2)c1 (configuration not stated) | . | / | . | 0.5 | . | . | . | . | . | .

From PubChem
